Laboratory results reported in ChEMBL document CHEMBL4680254, “Design, synthesis and discovery of 2(1H)-quinolone derivatives for the treatment of pulmonary fibrosis through inhibition of TGF-β/smad dependent and independent pathway” (Eur J Med Chem, 2020).
Activity calls are given as the source filed them. The calls are words filed in the database; no cut-off is given here.

Key:
[1] = tested on: NRK-49F; test: Inhibition of TGF-beta-induced collagen accumulation in rat NRK-49F cells at 10 uM incubated for 2 days by PSR staining based microscopic analysis relative to control; type: functional; settings: 48 h, time 2 day
Procedure, shortened: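 NRK-49F cells were grown 3 days in DMEM with 5% FBS, then 2 days in DMEM with 1% ITS. Next came 2 days with TGF-β 5 ng/ml plus or minus compound 10 µM. Cells were fixed in 4% paraformaldehyde and stained 4 h with 0.1% Picrosirius Red, then rinsed with acetic acid. Dye was eluted with 0.1 M NaOH and OD read at 540 nm. Inhibition = […] ×100%, in triplicate.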

[2] = Cytotoxicity against rat NRK-49F cells assessed as cell survival rate at 10 uM incubated for 72 hrs by MTT assay; type: cell-based; settings: read-out: Activity
Procedure, shortened: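 NRK-49F cells were seeded at 0.5×10^5 cells/ml, cultured overnight, then exposed to compound 10 µM for 72 h. MTT was added and incubated 4 h, formazan dissolved in DMSO and absorbance read. Survival = (treated − zero)/(blank − zero) A ×100%, done in triplicate.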

[3] = tested on: NRK-49F; test: Inhibition of TGF-beta-induced collagen accumulation in rat NRK-49F cells incubated for 2 days by PSR staining based microscopic analysis; type: functional, cell-based; settings: 48 h
[4] = tested on: L929; test: Antimigratory activity in mouse L929 cells assessed as inhibition of TGF-beta-induced cell migration at 10 uM incubated for 24 hrs by wound healing assay; type: functional, cell-based
Procedure, shortened: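 Mouse L929 fibroblasts (MEM, 10% FBS, 37 °C, 5% CO₂) were grown to confluence and scratched with a pipette tip to a 100 µm wound. They were then kept in serum-free medium with or without TGF-β 5 ng/ml and compound 10 µM for 24 h. Wounds were imaged by light microscopy at 0, 12 and 24 h.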

IC50 [3] [µM] | SMILES | inhibition at 10 µM [1] [%] | viability at 72 h, 10 µM [2] [%] | inhibition [4]
 | CC(=O)N1CCN(CC(=O)Nc2ccc(Oc3cc(=O)[nH]c4ccccc34)c(F)c2)CC1 | 42.7 | 108 | 
 | O=C(CN1CCOCC1)Nc1ccc(Oc2cc(=O)[nH]c3ccccc23)cc1 | 59.3 | 95.7 | 
 | CC(=O)N1CCN(CC(=O)Nc2ccc(Oc3cc(=O)[nH]c4ccccc34)cc2)CC1 | 50 | 96.3 | 
 | CN1CCN(CC(=O)Nc2ccc(Oc3cc(=O)[nH]c4ccccc34)cc2)CC1 | 43.7 | 80.2 | 
 | CCNCC(=O)Nc1ccc(Nc2cc(=O)[nH]c3ccccc23)cc1 | 28.7 | 83.7 | 
 | CC1CCN(CC(=O)Nc2ccc(Nc3cc(=O)[nH]c4ccccc34)cc2)CC1 | 20.1 | 82.5 | 
5.33 | O=C(CN1CCCC1)Nc1ccc(Sc2cc(=O)[nH]c3ccccc23)cc1 | 80.9 | 87 | Active
 | O=C(CN1CCCC1)Nc1ccc(Oc2cc(=O)[nH]c3ccccc23)cc1 | 68 | 82.2 | 
 | CC(C)(C)N1CCN(CC(=O)Nc2ccc(Oc3cc(=O)[nH]c4ccccc34)cc2)CC1 | 73.2 | 92.7 | 
 | CCN1CCN(CC(=O)Nc2ccc(Nc3cc(=O)[nH]c4ccccc34)cc2)CC1 | 46 | 64.8 | 
 | CCN(CC)CC(=O)Nc1ccc(Nc2cc(=O)[nH]c3ccccc23)cc1 | 44.2 | 82.6 | 
 | CC1CCN(CC(=O)Nc2ccc(Oc3cc(=O)[nH]c4ccccc34)cc2)CC1 | 31.5 | 79.9 | 
 | O=C(CN1CCOCC1)Nc1ccc(Sc2cc(=O)[nH]c3ccccc23)cc1 | 53.4 | 77.4 | 
 | CC(C)(C)N1CCN(CC(=O)Nc2ccc(Oc3ccc4[nH]c(=O)ccc4c3)c(F)c2)CC1 | 61.5 | 83.3 | 
 | O=C(CN1CCNCC1)Nc1ccc(Oc2cc(=O)[nH]c3ccccc23)c(F)c1 | 60.3 | 93.3 | 
 | CN(C)C1CCN(CC(=O)Nc2ccc(Sc3cc(=O)[nH]c4ccccc34)cc2)CC1 | 51.1 | 80.3 | 
 | CCN1CCN(CC(=O)Nc2ccc(Oc3cc(=O)[nH]c4ccccc34)cc2)CC1 | 41.7 | 91.7 | 
 | O=C(CNC1CCOCC1)Nc1ccc(Oc2cc(=O)[nH]c3ccccc23)cc1 | 46 | 96 | 
 | CCNCC(=O)Nc1ccc(Sc2cc(=O)[nH]c3ccccc23)cc1 | 51.1 | 87.7 | 
 | CN1CCN(CC(=O)Nc2ccc(Sc3cc(=O)[nH]c4ccccc34)cc2)CC1 | 40 | 86.7 | 

IC50 [3] [µM] | SMILES | inhibition at 10 µM [1] [%] | viability at 72 h, 10 µM [2] [%] | inhibition [4]
 | CN(C)C1CCN(CC(=O)Nc2ccc(Oc3cc(=O)[nH]c4ccccc34)c(F)c2)CC1 | 60.7 | 98.6 | 
 | O=C(CN1CCCCC1)Nc1ccc(Nc2cc(=O)[nH]c3ccccc23)cc1 | 24.4 | 75.4 | 
 | CCN(CC)CC(=O)Nc1ccc(Sc2cc(=O)[nH]c3ccccc23)cc1 | 58.6 | 85.5 | 
 | O=C(CN1CCN(C(=O)C2CC2)CC1)Nc1ccc(Oc2ccc3ccc(=O)[nH]c3c2)c(F)c1 | 56.6 | 98.2 | 
 | CC(C)(C)N1CCN(CC(=O)Nc2ccc(Oc3ccc4ccc(=O)[nH]c4c3)c(F)c2)CC1 | 67.7 | 89.8 | 
 | CN1CCN(CC(=O)Nc2ccc(Oc3cc(=O)[nH]c4ccccc34)c(F)c2)CC1 | 73.9 | 99 | 
 | CC(C)(C)OC(=O)N1CCN(CC(=O)Nc2ccc(Oc3cc(=O)[nH]c4ccccc34)cc2)CC1 | 76.2 | 75.6 | 
 | CCN(CC)CC(=O)Nc1ccc(Oc2cc(=O)[nH]c3ccccc23)c(F)c1 | 58.8 | 106 | 
 | CC(C)(C)OC(=O)N1CCN(CC(=O)Nc2ccc(Oc3ccc4ccc(=O)[nH]c4c3)c(F)c2)CC1 | 76.4 | 89.7 | 
 | CN1CCN(CC(=O)Nc2ccc(Nc3cc(=O)[nH]c4ccccc34)cc2)CC1 | 38.9 | 78 | 
 | CC(C)(C)OC(=O)N1CCN(CC(=O)Nc2ccc(Oc3ccc4[nH]c(=O)ccc4c3)c(F)c2)CC1 | 57.4 | 85.6 | 
 | O=C(CN1CCCCC1)Nc1ccc(Sc2cc(=O)[nH]c3ccccc23)cc1 | 28.4 | 93.5 | 
 | CN(C)C1CCN(CC(=O)Nc2ccc(Nc3cc(=O)[nH]c4ccccc34)cc2)CC1 | 50.2 | 83.5 | 
 | CCN1CCN(CC(=O)Nc2ccc(Sc3cc(=O)[nH]c4ccccc34)cc2)CC1 | 56.6 | 78 | 
 | CN(C)C1CCN(CC(=O)Nc2ccc(Oc3cc(=O)[nH]c4ccccc34)cc2)CC1 | 43.9 | 81.2 | 
 | O=C(CNC1CCOCC1)Nc1ccc(Oc2cc(=O)[nH]c3ccccc23)c(F)c1 | 53.9 | 90.8 | 
 | O=C(CN1CCOCC1)Nc1ccc(Nc2cc(=O)[nH]c3ccccc23)cc1 | 40.9 | 81.9 | 
 | O=C(CN1CCN(C(=O)C2CC2)CC1)Nc1ccc(Oc2cc(=O)[nH]c3ccccc23)cc1 | 78.3 | 92.2 | 
 | CC(=O)N1CCN(CC(=O)Nc2ccc(Sc3cc(=O)[nH]c4ccccc34)cc2)CC1 | 39.4 | 101 | 
 | O=C(CN1CCN(C(=O)C2CC2)CC1)Nc1ccc(Oc2ccc3[nH]c(=O)ccc3c2)c(F)c1 | 34.6 | 95.2 | 

IC50 [3] [µM] | SMILES | inhibition at 10 µM [1] [%] | viability at 72 h, 10 µM [2] [%] | inhibition [4]
 | O=C(CN1CCNCC1)Nc1ccc(Oc2cc(=O)[nH]c3ccccc23)cc1 | 58.1 | 95.1 | 
 | CC(C)(C)OC(=O)N1CCN(CC(=O)Nc2ccc(Sc3cc(=O)[nH]c4ccccc34)cc2)CC1 | 72.4 | 71.2 | 
5.27 | CCN(CC)CC(=O)Nc1ccc(Oc2cc(=O)[nH]c3ccccc23)cc1 | 86.1 | 96.3 | Active
 | O=C(CN1CCCCC1)Nc1ccc(Oc2cc(=O)[nH]c3ccccc23)cc1 | 27.4 | 78.5 | 
 | CC(C)(C)OC(=O)N1CCN(CC(=O)Nc2ccc(Nc3cc(=O)[nH]c4ccccc34)cc2)CC1 | 73.3 | 67.5 | 
 | O=C(CN1CCCCC1)Nc1ccc(Oc2cc(=O)[nH]c3ccccc23)c(F)c1 | 38.3 | 87.2 | 
 | CCNCC(=O)Nc1ccc(Oc2cc(=O)[nH]c3ccccc23)c(F)c1 | 50.6 | 99.3 | 
 | O=C(CN1CCCC1)Nc1ccc(Nc2cc(=O)[nH]c3ccccc23)cc1 | 59.9 | 72.5 | 
 | O=C(CNC1CCOCC1)Nc1ccc(Nc2cc(=O)[nH]c3ccccc23)cc1 | 50 | 83.5 | 
 | O=C(CN1CCOCC1)Nc1ccc(Oc2cc(=O)[nH]c3ccccc23)c(F)c1 | 47.3 | 90.8 | 
4.47 | CC(C)(C)N1CCN(CC(=O)Nc2ccc(Oc3cc(=O)[nH]c4ccccc34)c(F)c2)CC1 | 78 | 93.1 | Active
 | CCN1CCN(CC(=O)Nc2ccc(Oc3cc(=O)[nH]c4ccccc34)c(F)c2)CC1 | 49.1 | 89.6 | 
 | O=C(CNC1CCOCC1)Nc1ccc(Sc2cc(=O)[nH]c3ccccc23)cc1 | 53 | 83.9 | 
 | CC1CCN(CC(=O)Nc2ccc(Sc3cc(=O)[nH]c4ccccc34)cc2)CC1 | 28.6 | 116 | 
6.12 | CC(C)(C)OC(=O)N1CCN(CC(=O)Nc2ccc(Oc3cc(=O)[nH]c4ccccc34)c(F)c2)CC1 | 89.1 | 86.2 | Active
 | O=C(CN1CCCC1)Nc1ccc(Oc2cc(=O)[nH]c3ccccc23)c(F)c1 | 49.5 | 96.4 | 
 | CC(=O)N1CCN(CC(=O)Nc2ccc(Nc3cc(=O)[nH]c4ccccc34)cc2)CC1 | 39 | 72.5 | 
 | CC1CCN(CC(=O)Nc2ccc(Oc3cc(=O)[nH]c4ccccc34)c(F)c2)CC1 | 45.9 | 105 | 
 | CCNCC(=O)Nc1ccc(Oc2cc(=O)[nH]c3ccccc23)cc1 | 25.4 | 89.2 | 
